# Sampled rows, rich in hits. Any-hit rate of the full collection: about 3.8%.
# Yeast growth inh: reduces growth of yeast BB579 in restrictive medium | AID 804 | 140,000 compounds, 0.51% hits | inhibition, % at 10 µM | S. cerevisiae BB579 growth, OD615, 48 h;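 active = inhibition above a set limit, 3 SD over the mean compound inhibition, cut at about 44% in these data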
#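 Detection: OD615 turbidity measurement; Material: Saccharomyces cerevisiae DeaD strain BB579, replicative lifespan model yeast; Timing: 48 h exposure, 30 °C; Doses: single 10 µM dose; Medium: CSMM-D restrictive synthetic medium containing dextrose (glucose); Controls: amphotericin B at 10 µg/mL as positive control.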
# RAM inhibit: yeast RAM network inhibition; S. cerevisiae dse1pr::URA3 reporter, 5-FOA growth OD615, 2 d; analog-sensitive cbk1-as2 kinase mutant strain; inhibition, % at 50 µM; 190,000 compounds, 1.8% hits; AID 868;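 active = inhibition above a set limit, 3 SD over mean compound inhibition, cut at about 8.4% in these data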;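 also: 0% = DMSO-only wells with no growth and 100% = 10 µM 1-NA-PP1 full growth; inhibition rescues growth on 5-FOA so higher OD means more RAM inhibition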
# Measles CPE: protection of cells from measles virus. Measles virus-infected cells, CPE protection, absorbance. protection (pct of control), % at 4 µM. 140,000 compounds, 1.5% hits; in the data active = protection mostly above about 24%, no sharp cut-off; inactive = mostly below about 26%
# Yeast life ext: extends the lifespan of yeast | inhibition of the nicotinamide effect, % at 10 µM | 130,000 compounds, 0.68% hits | S. cerevisiae growth with nicotinamide, OD615; deaD strain in restrictive glucose medium;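 active = inhibition above a set limit, placed 3 SD over the median of all compounds, cut at about 26% in these data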;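 also: 0% = nicotinamide-treated wells and 100% = cells grown without nicotinamide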
#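 Test system – modified budding yeast, DeaD strain · Compound – single dose 10 µM compound, 0.25% DMSO · Times – culture preincubation 4 h, compound exposure 48 h, both 30 °C · Detection – optical density (absorbance) at 615 nm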
# SDO1 yeast rescue: restores growth of sdo1-depleted yeast; z-score at 10 µM; 140,000 compounds, 0.21% hits; S. cerevisiae sdo1-depleted JHY4D growth rescue, OD600 30 h; stronger effect = higher value; pdr5 snq2 efflux-pump mutant strain;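 active = z-score above 3 at both the 24 hr and the 30 hr optical density reads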;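 also: z-score against mean and SD of all compound wells on the same plate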
# * marks the source's active call; other numbers are inactive results; nt = not tested or not shown.
SMILES,Yeast growth inh,RAM inhibit,Measles CPE,Yeast life ext,SDO1 yeast rescue
O=c1c2ccccc2nc(SCc2ccccc2Cl)n1Cc1ccccc1,-26.4,8.9*,19.2,-6.1,-0.11
Cc1cc2occ(CC(=O)Nc3nnc(C4CC4)s3)c2cc1C,-30.9,2.8,2.9,-0.5,-0.12
Nn1c(=O)c2ccccc2n2c(SCc3ccc(C(F)(F)F)cc3)nnc12,-13.4,8.6*,5.0,-11.0,-0.64
O=C(N/C(=C/c1ccccc1)C(=O)N1CCCCCC1)c1ccccc1,nt,-0.4,nt,nt,nt
Cc1cc([N+](=O)[O-])ccc1NCc1ccc2ccccc2c1,-51.1,9.8*,3.7,-9.3,-1.14
CCOC(=O)c1c(NC(=S)Nc2ccc(Cl)cc2)sc(C)c1C,-42.1,4.8,8.0,-8.0,0.71
Cc1ccc(Nc2cc(-n3nc(C)cc3C)ncn2)c(C)c1,7.6,9.1*,2.7,-13.4,0.06
C=CCn1nnnc1-c1cc(Cl)cc(Cl)c1,nt,0.0,nt,nt,nt
Cc1c(N=C2NC(=O)C(CC(=O)Nc3ccccc3)S2)c(=O)n(-c2ccccc2)n1C (centres undefined),-26.4,1.7,37.9*,-31.7,-0.65
Cc1ccc(S(=O)(=O)Cn2nnnc2C(C(C)C)N2CCN(Cc3ccco3)CC2)cc1 (centres undefined),-50.2,1.9,14.3,19.6,0.13
Cc1nnc(C)n1/N=C/c1cc(Br)ccc1O,-25.1,0.4,20.0,21.5,-0.31
CC(C)N(O)C(=O)NC(C)(C)C,-37.6,0.4,2.7,-11.8,-0.66
COc1ccc(N(CCCN2C(=O)c3cccc4cccc(c34)C2=O)C(=O)c2cccs2)cc1,-66.1,6.0,10.4,1.6,-0.71
CC1Cc2ccccc2N1C(=O)c1cc2sccc2n1Cc1ccc(F)cc1 (centres undefined),-54.5,6.0,5.2,nt,-0.75
O=C(CC1SCCNC1=O)Nc1cc(Cl)cc(Cl)c1 (centres undefined),-11.1,0.5,14.3,-6.5,0.09
Cc1ccc(C(=S)NCS(=O)(=O)c2ccc(C)cc2)cc1,-49.5,0.1,7.1,-4.6,-1.25
CC1(C)CC2c3cccc(C(=O)O)c3C(=O)N2c2c1ccc1ccccc21 (centres undefined),-21.2,3.0,7.1,47.9*,-0.52
C=CCN1C(=O)/C(=C/c2cccs2)S/C1=N\S(=O)(=O)c1ccc(F)cc1,-0.5,10.6*,7.6,8.7,-0.92
CCN(CC)Cc1c(O)c(Cl)cc2c(C)c(C)c(=O)oc12,-65.6,1.2,6.8,87.6*,1.67
COc1cc(/C=N\n2nnnc2N)ccc1OCc1ccc(F)cc1,-57.0,1.7,59.7*,-9.2,-0.42
COC(=O)C1=C(C)N(c2cccc(OC)c2)C(=O)/C1=C\c1ccco1,-36.0,9.0*,5.5,19.9,-0.26
Cn1c(C(=O)NCc2ccccc2)cc2oc3ccccc3c21,-9.3,2.9,73.2*,-20.1,-1.09
COc1ccc(C(=O)CSc2nnc(C(CO)NC(=O)c3ccc(OC)cc3)n2C)cc1 (centres undefined),-20.2,10.7*,8.8,-10.6,-0.03
Cc1ccc(NC(=O)COC(=O)CCC(=O)c2ccc(Cl)cc2)cc1S(=O)(=O)N(C)C,-24.2,10.5*,8.7,-0.4,-0.46
Cc1cc(C)nc(Sc2ncnc3c2oc2ccccc23)n1,10.7,2.0,2.6,-7.3,0.1
SMILES,Yeast growth inh,RAM inhibit,Measles CPE,Yeast life ext,SDO1 yeast rescue
CC1CCCC(C)N1C(=O)c1cc(-c2ccc(Cl)c(Cl)c2)on1 (centres undefined),-40.2,10.6*,2.0,-4.7,-2
COC(=O)/C(=C/Nc1ccccc1)[N+](=O)[O-],-42.5,-0.9,8.1,-6.2,2.51
CC1=CC(C)C2COC(c3ccc[n+](C)c3)C1C2C (centres undefined),-1.2,3.1,57.5*,3.0,0.34
CCCCC(=O)Nc1ccccc1C(=O)N1CCOCC1,-11.5,0.4,37.1*,nt,1.14
CC(O)CNCCCOc1ccccc1OCc1ccccc1 (centres undefined),nt,2.8,nt,nt,nt
CC1(C)CC(=O)C2=C(C1)NC(SCC(=O)Nc1ccccc1)=C(C#N)C2c1ccco1 (centres undefined),9.0,3.1,38.2*,-21.5,-0.7
O=C(Nc1ccc(Cl)c(S(=O)(=O)Nc2ccccc2Cl)c1)c1cccs1,-12.2,4.2,7.5,17.0,-1.07
CCN(CCCNC(=O)C1CCC(=O)N1C(C)C)c1cccc(C)c1 (centres undefined),-29.0,-0.1,11.4,-6.4,1.28
O=C(CN1c2ccccc2Sc2ccccc21)NNC(=S)Nc1ccc(Cl)cc1Cl,-22.8,10.9*,5.2,13.5,2.48
CCc1ccc(OCCNC(=O)c2ccccc2SCc2ccccc2)cc1,-29.9,8.8*,4.6,-2.0,-0.71
O=C(CCN1C(=O)/C(=C\c2cccs2)SC1=S)NC1=NCCS1,-29.2,3.5,14.3,-1.4,-1.51
C/C(=N\NC(=O)c1ccccc1O)c1c(O)cc(C)oc1=O,-21.8,-1.1,11.6,61.8,0.55
Cn1ccnc1C1CCCCN1Cc1nc(-c2ccc(Cl)cc2)no1 (centres undefined),nt,-0.8,nt,nt,nt
O=C(NC1=NCCCCC1)c1cccc2ccccc12,nt,0.1,nt,nt,nt
Fc1ccc(C(CCCn2nnc(-c3cccnc3)n2)c2ccc(F)cc2)cc1,-29.4,10.0*,5.4,0.7,-0.62
COc1ccc(OC)c(-c2cc(C(=O)Nc3cccc(Cl)c3)no2)c1,-34.9,2.2,13.0,-9.6,-0.99
NC(=O)COC(=O)CC(NC(N)=O)c1ccc(Cl)cc1 (centres undefined),-36.7,0.6,36.9*,0.7,1.06
O=C1CC(=O)N(c2ccccc2)N1c1ccccc1,-13.9,1.7,23.6,28.0*,-0.13
CCNC(=O)c1ccccc1SCc1ccccc1,nt,-0.2,nt,nt,nt
Nn1c(=O)c2ccccc2n2c(SCc3ccccc3)nnc12,-8.5,3.4,10.9,-11.9,-0.37
CCOC(=O)c1sc(NC(=O)Nc2cccc(Cl)c2)cc1C,-54.1,9.0*,1.9,3.2,0.09
CC(=O)c1ccc(NC(=O)c2ccn(C(=O)OCC(C)C)n2)cc1,-37.9,1.1,4.8,-2.0,-0.21
COCCCNC(=O)c1ccc([N+](=O)[O-])c(Cl)c1,-24.9,1.1,36.0*,0.6,-0.25
Cc1[nH]c2ccccc2c1-c1csc(NC(=O)CSCCO)n1,nt,2.6,nt,nt,nt
C=C(C(=O)c1ccccc1)C(C)C(=C)C(=O)c1ccccc1,-29.0,-0.2,0.1,46.3*,-1.04
COc1ccccc1CCNC(=O)c1ccoc1C,-23.2,-0.4,11.8,-12.3,0.41
CC(=O)Nc1cccc(NC(=O)CSc2ccc(C(F)(F)F)cc2[N+](=O)[O-])c1,-20.2,1.3,nt,-15.4,-0.36
OCCNc1nc2ccccc2n1CCN1CCCCC1,5.6,-0.8,46.7*,nt,2.24
O=C(CN(c1cccc([N+](=O)[O-])c1)S(=O)(=O)c1ccccc1)N(Cc1ccccc1)Cc1ccccc1,-14.2,8.6*,20.2,-6.1,0.47
O=C1CNC(=O)/C1=C\c1ccc(O)cc1,-11.8,1.8,8.4,-2.9,1.07

# Screens: PubChem, several laboratories
